In ChEMBL document CHEMBL1137018 (Antimicrob Agents Chemother, 2007):

What was measured:
[1] = AUC (0 to 12 hrs) in human at 400 mg, po bid from day 11 to day 20 pretreated with voriconazole 400 mg, po bid on day 1 and 200 mg, po bid on day 2 and 3 followed by washout from day 4 to day 10; assay type: ADME, organism-based; set-up: dose 400 mg, time < 12 hr, route oral; conditions: plasma
Procedure, shortened: (§1)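 Blood (7 ml) drawn on days 20 and 30 at 0.5–12 h postdose, centrifuged at 1,700 x g about 10 min at about 4°C, plasma stored at about –20°C. Validated LC/MS/MS assay; noncompartmental analysis, with Cmax and Tmax read directly from concentration-time data.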

[2] = Cmax in human at 400 mg, po bid from day 11 to day 20 pretreated with voriconazole 400 mg, po bid on day 1 and 200 mg, po bid on day 2 and 3 followed by washout from day 4 to day 10; assay type: ADME, organism-based; set-up: dose 400 mg, route oral; conditions: in vivo; procedure, shortened: as §1
[3] = Tmax in human at 400 mg, po bid from day 11 to day 20 pretreated with voriconazole 400 mg, po bid on day 1 and 200 mg, po bid on day 2 and 3 followed by washout from day 4 to day 10; assay type: ADME, organism-based; conditions: in vivo; procedure, shortened: as §1
[4] = AUC (0 to 12 hrs) in human at 400 mg, po bid from day 11 to day 20 pretreated with placebo from day 1 to day 3 followed by washout from day 4 to day 10; assay type: ADME, organism-based; set-up: dose 400 mg, time < 12 hr, route oral; conditions: plasma; procedure, shortened: as §1
[5] = Cmax in human at 400 mg, po bid from day 11 to day 20 pretreated with placebo from day 1 to day 3 followed by washout from day 4 to day 10; assay type: ADME, organism-based; set-up: dose 400 mg, route oral; conditions: in vivo; procedure, shortened: as §1
[6] = Tmax in human at 400 mg, po bid from day 11 to day 20 pretreated with placebo from day 1 to day 3 followed by washout from day 4 to day 10; assay type: ADME, organism-based; conditions: in vivo; procedure, shortened: as §1
[7] = AUC (0 to 12 hrs) in human at 100 mg, po bid from day 11 to day 20 pretreated with voriconazole 400 mg, po bid on day 1 and 200 mg, po bid on day 2 and 3 followed by washout from day 4 to day 10; assay type: ADME, organism-based; set-up: dose 100 mg, time < 12 hr, route oral; conditions: plasma; procedure, shortened: as §1
[8] = Cmax in human at 100 mg, po bid from day 11 to day 20 pretreated with voriconazole 400 mg, po bid on day 1 and 200 mg, po bid on day 2 and 3 followed by washout from day 4 to day 10; assay type: ADME, organism-based; set-up: dose 100 mg, route oral; conditions: in vivo; procedure, shortened: as §1
[9] = Tmax in human at 100 mg, po bid from day 11 to day 20 pretreated with voriconazole 400 mg, po bid on day 1 and 200 mg, po bid on day 2 and 3 followed by washout from day 4 to day 10; assay type: ADME, organism-based; conditions: in vivo; procedure, shortened: as §1
[10] = AUC (0 to 12 hrs) in human at 400 mg, po bid from day 11 to day 20 pretreated with voriconazole 400 mg, po bid on day 1 and 200 mg, po bid on day 2 and 3 followed by washout from day 4 to day 10 followed by 400 mg, po of drug coadministered with voriconazole 200 mg, po from day 21 to day 30; assay type: ADME, organism-based; set-up: time < 12 hr, dose 400 mg, route oral; conditions: plasma; procedure, shortened: as §1
[11] = Cmax in human at 400 mg, po bid from day 11 to day 20 pretreated with voriconazole 400 mg, po bid on day 1 and 200 mg, po bid on day 2 and 3 followed by washout from day 4 to day 10 followed by 400 mg, po of drug coadministered with voriconazole 200 mg, po from day 21 to day 30; assay type: ADME, organism-based; set-up: dose 400 mg, route oral; conditions: in vivo; procedure, shortened: as §1
[12] = Tmax in human at 400 mg, po bid from day 11 to day 20 pretreated with voriconazole 400 mg, po bid on day 1 and 200 mg, po bid on day 2 and 3 followed by washout from day 4 to day 10 followed by 400 mg, po of drug coadministered with voriconazole 200 mg, po from day 21 to day 30; assay type: ADME, organism-based; conditions: in vivo; procedure, shortened: as §1
[13] = AUC (0 to 12 hrs) in human at 100 mg, po bid from day 11 to day 20 pretreated with voriconazole 400 mg, po bid on day 1 and 200 mg, po bid on day 2 and 3 followed by washout from day 4 to day 10 followed by 100 mg, po of drug coadministered with voriconazole 200 mg, po from day 21 to day 30; assay type: ADME, organism-based; set-up: dose 100 mg, time < 12 hr, route oral; conditions: plasma; procedure, shortened: as §1
[14] = Cmax in human at 100 mg, po bid from day 11 to day 20 pretreated with voriconazole 400 mg, po bid on day 1 and 200 mg, po bid on day 2 and 3 followed by washout from day 4 to day 10 followed by 100 mg, po of drug coadministered with voriconazole 200 mg, po from day 21 to day 30; assay type: ADME, organism-based; set-up: dose 100 mg, route oral; conditions: in vivo; procedure, shortened: as §1
[15] = Tmax in human at 100 mg, po bid from day 11 to day 20 pretreated with voriconazole 400 mg, po bid on day 1 and 200 mg, po bid on day 2 and 3 followed by washout from day 4 to day 10 followed by 100 mg, po of drug coadministered with voriconazole 200 mg, po from day 21 to day 30; assay type: ADME, organism-based; conditions: in vivo
[16] = AUC (0 to 12 hrs) in human at 400 mg, po bid from day 11 to day 20 pretreated with placebo from day 1 to day 3 followed by washout from day 4 to day 10 followed by 400 mg, po of drug coadministered with placebo from day 21 to day 30; assay type: ADME, organism-based; set-up: dose 400 mg, time < 12 hr, route oral; conditions: plasma; procedure, shortened: as §1
[17] = Cmax in human at 400 mg, po bid from day 11 to day 20 pretreated with placebo from day 1 to day 3 followed by washout from day 4 to day 10 followed by 400 mg, po of drug coadministered with placebo from day 21 to day 30; assay type: ADME, organism-based; set-up: dose 400 mg, route oral; conditions: in vivo; procedure, shortened: as §1
[18] = Tmax in human at 400 mg, po bid from day 11 to day 20 pretreated with placebo from day 1 to day 3 followed by washout from day 4 to day 10 followed by 400 mg, po of drug coadministered with placebo from day 21 to day 30; assay type: ADME, organism-based; conditions: in vivo; procedure, shortened: as §1
[19] = AUC (0 to 12 hrs) in human at 400 mg, po bid on day 1 and 200 mg, po bid on day 2 and 3 followed by 7 days of washout period then treated with ritonavir 100 mg, po for 10 days followed by 200 mg, po of drug coadministered with 100 mg, po ritonavir till day 30; assay type: ADME, organism-based; set-up: time < 12 hr, dose 400 mg, route oral; conditions: plasma
Procedure, shortened: (§2)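 Healthy male volunteers. […] Plasma was sampled on days 3 and 30 at 0.5–12 h postdose. Samples were solid-phase extracted and assayed by LC/MS/MS (range 10 to 2,500 ng/ml). Cmax and Tmax were read directly from the data; AUC0-12 was noncompartmental.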

[20] = Cmax in human at 400 mg, po bid on day 1 and 200 mg, po bid on day 2 and 3 followed by 7 days of washout period then treated with ritonavir 400 mg, po for 10 days followed by 200 mg, po of drug coadministered with 400 mg, po ritonavir till day 30; assay type: ADME, organism-based; set-up: dose 400 mg, route oral; conditions: in vivo; procedure, shortened: as §2
[21] = Tmax in human at 400 mg, po bid on day 1 and 200 mg, po bid on day 2 and 3 followed by 7 days of washout period then treated with ritonavir 400 mg, po for 10 days followed by 200 mg, po of drug coadministered with 400 mg, po ritonavir till day 30; assay type: ADME, organism-based; conditions: in vivo; procedure, shortened: as §2
[22] = AUC (0 to 12 hrs) in human at 400 mg, po bid on day 1 and 200 mg, po bid on day 2 and 3 followed by 7 days of washout period then treated with ritonavir 400 mg, po for 10 days followed by 200 mg, po of drug coadministered with 400 mg, po ritonavir till day 30; assay type: ADME, organism-based; set-up: time < 12 hr, dose 400 mg, route oral; conditions: plasma; procedure, shortened: as §2
[23] = Tmax in human at 400 mg, po bid on day 1 and 200 mg, po bid on day 2 and 3 measured after 3 days; assay type: ADME, organism-based; conditions: in vivo; procedure, shortened: as §2
[24] = Cmax in human at 400 mg, po bid on day 1 and 200 mg, po bid on day 2 and 3 measured after 3 days; assay type: ADME, organism-based; set-up: dose 400 mg, route oral; conditions: in vivo; procedure, shortened: as §2
[25] = AUC (0 to 12 hrs) in human at 400 mg, po bid on day 1 and 200 mg, po bid on day 2 and 3 measured after 3 days; assay type: ADME, organism-based; set-up: dose 400 mg, time < 12 hr, route oral; conditions: plasma; procedure, shortened: as §2
[26] = Cmax in human at 400 mg, po bid on day 1 and 200 mg, po bid on day 2 and 3 followed by 7 days of washout period then treated with ritonavir 100 mg, po for 10 days followed by 200 mg, po of drug coadministered with 100 mg, po ritonavir till day 30; assay type: ADME, organism-based; set-up: dose 400 mg, route oral; conditions: in vivo; procedure, shortened: as §2
[27] = Tmax in human at 400 mg, po bid on day 1 and 200 mg, po bid on day 2 and 3 followed by 7 days of washout period then treated with ritonavir 100 mg, po for 10 days followed by 200 mg, po of drug coadministered with 100 mg, po ritonavir till day 30; assay type: ADME, organism-based; conditions: in vivo; procedure, shortened: as §2
Homo sapiens [28] = assay: Toxicity in human assessed as mortality at 400 mg, po bid on day 1 and 200 mg, po bid on day 2 and 3 followed by 7 days of washout period then treated with ritonavir 400 mg, po for 10 days followed by 200 mg, po of drug coadministered with ritonavir 400 mg, po till day 30; assay type: organism-based; conditions: in vivo
Procedure, shortened: (§3)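 Healthy male subjects were followed for adverse events throughout dosing. Vital signs and 12-lead ECGs were recorded predose and 1, 3 and 8 h after the morning voriconazole dose on days 1, 3, 11, 15, 20, 21, 25 and 30. The baseline was the mean of triplicate day-1 predose ECGs. Safety data were summarized descriptively.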

Homo sapiens [29] = assay: Toxicity in human assessed as serious adverse events at 400 mg, po bid on day 1 and 200 mg, po bid on day 2 and 3 followed by 7 days of washout period then treated with ritonavir 400 mg, po for 10 days followed by 200 mg, po of drug coadministered with ritonavir 400 mg, po till day 30; assay type: organism-based; conditions: in vivo; procedure, shortened: as §3
Homo sapiens [30] = assay: Toxicity in human assessed as mortality at 400 mg, po bid on day 1 and 200 mg, po bid on day 2 and 3 measured after 3 days; assay type: organism-based; conditions: in vivo, 72 h; procedure, shortened: as §3
Homo sapiens [31] = assay: Toxicity in human assessed as serious adverse events at 400 mg, po bid on day 1 and 200 mg, po bid on day 2 and 3 measured after 3 days; assay type: organism-based; conditions: in vivo, 72 h; procedure, shortened: as §3
Homo sapiens [32] = assay: Toxicity in human assessed as mortality at 400 mg, po bid on day 1 and 200 mg, po bid on day 2 and 3 followed by 7 days of washout period then treated with ritonavir 100 mg, po for 10 days followed by 200 mg, po of drug coadministered with ritonavir 100 mg, po till day 30; assay type: organism-based; conditions: in vivo; procedure, shortened: as §3
Homo sapiens [33] = assay: Toxicity in human assessed as serious adverse events at 400 mg, po bid on day 1 and 200 mg, po bid on day 2 and 3 followed by 7 days of washout period then treated with ritonavir 100 mg, po for 10 days followed by 200 mg, po of drug coadministered with ritonavir 100 mg, po till day 30; assay type: organism-based; conditions: in vivo; procedure, shortened: as §3
Homo sapiens [34] = assay: Decrease in Cmax of ritonavir in human at 400 mg, po bid on day 1 and 200 mg, po bid on day 2 and 3 followed by 7 days of washout period then treated with ritonavir 100 mg, po for 10 days followed by 200 mg, po of drug coadministered with ritonavir 100 mg, po till day 30; assay type: ADME, organism-based; conditions: in vivo

SMILES: CC(C)c1nc(CN(C)C(=O)N[C@H](C(=O)N[C@@H](Cc2ccccc2)C[C@H](O)[C@H](Cc2ccccc2)NC(=O)OCc2cncs2)C(C)C)cs1 [RITONAVIR]
- AUC at 12 h [1]: 68000 ng·h/mL
- Cmax [2]: 10700 ng/mL
- Tmax [3]: 1.5 h
- AUC at 12 h [4]: 65300 ng·h/mL
- Cmax [5]: 10500 ng/mL
- Tmax [6]: 1 h
- AUC at 12 h [7]: 7810 ng·h/mL
- Cmax [8]: 1410 ng/mL
- Tmax [9]: 1 h
- AUC at 12 h [10]: 65900 ng·h/mL
- Cmax [11]: 10400 ng/mL
- Tmax [12]: 1 h
- AUC at 12 h [13]: 6430 ng·h/mL
- Cmax [14]: 992 ng/mL
- Tmax [15]: 3 h
- AUC at 12 h [16]: 58400 ng·h/mL
- Cmax [17]: 10200 ng/mL
- Tmax [18]: 1 h

SMILES: C[C@@H](c1ncncc1F)[C@](O)(Cn1cncn1)c1ccc(F)cc1F [VORICONAZOLE]
- AUC at 12 h [19]: 19500 ng·h/mL
- Cmax [20]: 1220 ng/mL
- Tmax [21]: 1 h
- AUC at 12 h [22]: 4250 ng·h/mL
- Tmax [23]: 1.5 h
- Cmax [24]: 3360 ng/mL
- AUC at 12 h [25]: 26500 ng·h/mL
- Cmax [26]: 2810 ng/mL
- Tmax [27]: 1.5 h
- Activity (Homo sapiens [28]): Non-toxic
- Activity (Homo sapiens [29]): Non-toxic
- Activity (Homo sapiens [30]): Non-toxic
- Activity (Homo sapiens [31]): Non-toxic
- Activity (Homo sapiens [32]): Non-toxic
- Activity (Homo sapiens [33]): Non-toxic
- Activity (Homo sapiens [34]): Non-toxic
